System: U2OS
Assay: Multiplex assay against U2OS
Format: toxicity, cell-based
Conditions: human
How it was run: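 Cells stained live at seeding with Hoechst33342, BioTracker Green Microtubule Cytoskeleton Dye, MitoTracker Red and Annexin V Alexa Fluor 680 were imaged on a CQ1 microscope at 37°C and 5% CO2 after compound addition. Their classification by CellPathfinder machine-learning gating ran from Hoechst high-intensity objects versus normal cells, to healthy, pyknosed or fragmented nuclei among normal cells, to mitotic or apoptotic among pyknosed cells. Tubulin, mitochondrial-mass and membrane-permeability phenotypes are per cents of healthy-nucleus cells.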

[1] = 12 h, 1 µM, compound concentration 1 uM, replicate 1
[2] = 12 h, 1 µM, compound concentration 1 uM, replicate 2
[3] = 12 h, 10 µM, compound concentration 10 uM, replicate 1
[4] = 12 h, 10 µM, compound concentration 10 uM, replicate 2
[5] = 24 h, 1 µM, compound concentration 1 uM, replicate 1
[6] = 24 h, 1 µM, compound concentration 1 uM, replicate 2
[7] = 24 h, 10 µM, compound concentration 10 uM, replicate 1
[8] = 24 h, 10 µM, compound concentration 10 uM, replicate 2
[9] = 48 h, 1 µM, compound concentration 1 uM, replicate 1
[10] = 48 h, 1 µM, compound concentration 1 uM, replicate 2
[11] = 48 h, 10 µM, compound concentration 10 uM, replicate 1
[12] = 48 h, 10 µM, compound concentration 10 uM, replicate 2

## CC(C)(O)C(=O)N1CCN(c2ccc(C(F)(F)F)c(C3=C(c4c[nH]c5ccccc45)C(=O)NC3=O)c2)CC1
[1]
  Population Apoptotic (%): 88%
  Population Fragmented Nuclei (%): 29%
  Population Healthy Nuclei (%): 63%
  Population Hoechst High Intensity Objects (%): 3%
  Population Membrane Permeable-Phenotype (%): 5%
  Population Mitochondria Different-Phenotype (%): 2%
  Population Mitotic Cells (%): 11%
  Population Normal (%): 96%
  Population Pyknosed Nuclei (%): 7%
  Population Tubulin-Different-Phenotype (%): 3%
  Total Cell Count: 238
[2]
  Population Apoptotic (%): 92%
  Population Fragmented Nuclei (%): 14%
  Population Healthy Nuclei (%): 75%
  Population Hoechst High Intensity Objects (%): 1%
  Population Membrane Permeable-Phenotype (%): 4%
  Population Mitochondria Different-Phenotype (%): 4%
  Population Mitotic Cells (%): 7%
  Population Normal (%): 98%
  Population Pyknosed Nuclei (%): 9%
  Total Cell Count: 134
[3]
  Population Apoptotic (%): 76%
  Population Fragmented Nuclei (%): 37%
  Population Healthy Nuclei (%): 46%
  Population Hoechst High Intensity Objects (%): 6%
  Population Membrane Permeable-Phenotype (%): 39%
  Population Mitochondria Different-Phenotype (%): 23%
  Population Mitotic Cells (%): 24%
  Population Normal (%): 93%
  Population Pyknosed Nuclei (%): 16%
  Population Tubulin-Different-Phenotype (%): 30%
  Total Cell Count: 166
[4]
  Population Apoptotic (%): 50%
  Population Fragmented Nuclei (%): 6%
  Population Healthy Nuclei (%): 77%
  Population Hoechst High Intensity Objects (%): 1%
  Population Membrane Permeable-Phenotype (%): 14%
  Population Mitochondria Different-Phenotype (%): 14%
  Population Mitotic Cells (%): 50%
  Population Normal (%): 98%
  Population Tubulin-Different-Phenotype (%): 15%
  Total Cell Count: 148
[5]
  Population Apoptotic (%): 89%
  Population Fragmented Nuclei (%): 27%
  Population Healthy Nuclei (%): 61%
  Population Hoechst High Intensity Objects (%): 3%
  Population Membrane Permeable-Phenotype (%): 7%
  Population Mitochondria Different-Phenotype (%): 3%
  Population Mitotic Cells (%): 10%
  Population Normal (%): 96%
  Population Pyknosed Nuclei (%): 11%
  Population Tubulin-Different-Phenotype (%): 5%
  Total Cell Count: 263
[6]
  Population Apoptotic (%): 82%
  Population Fragmented Nuclei (%): 22%
  Population Healthy Nuclei (%): 67%
  Population Hoechst High Intensity Objects (%): 0%
  Population Membrane Permeable-Phenotype (%): 4%
  Population Mitochondria Different-Phenotype (%): 2%
  Population Mitotic Cells (%): 17%
  Population Normal (%): 100%
  Population Pyknosed Nuclei (%): 9%
  Population Tubulin-Different-Phenotype (%): 2%
  Total Cell Count: 172
[7]
  Population Apoptotic (%): 87%
  Population Fragmented Nuclei (%): 48%
  Population Healthy Nuclei (%): 27%
  Population Hoechst High Intensity Objects (%): 6%
  Population Membrane Permeable-Phenotype (%): 11%
  Population Mitochondria Different-Phenotype (%): 34%
  Population Mitotic Cells (%): 12%
  Population Normal (%): 93%
  Population Pyknosed Nuclei (%): 24%
  Population Tubulin-Different-Phenotype (%): 15%
  Total Cell Count: 172
[8]
  Population Apoptotic (%): 70%
  Population Fragmented Nuclei (%): 16%
  Population Healthy Nuclei (%): 53%
  Population Hoechst High Intensity Objects (%): 2%
  Population Membrane Permeable-Phenotype (%): 15%
  Population Mitochondria Different-Phenotype (%): 24%
  Population Mitotic Cells (%): 29%
  Population Normal (%): 97%
  Population Pyknosed Nuclei (%): 29%
  Population Tubulin-Different-Phenotype (%): 11%
  Total Cell Count: 152
[9]
  Population Apoptotic (%): 95%
  Population Fragmented Nuclei (%): 21%
  Population Healthy Nuclei (%): 65%
  Population Hoechst High Intensity Objects (%): 3%
  Population Membrane Permeable-Phenotype (%): 6%
  Population Mitochondria Different-Phenotype (%): 4%
  Population Mitotic Cells (%): 4%
  Population Normal (%): 96%
  Population Pyknosed Nuclei (%): 12%
  Population Tubulin-Different-Phenotype (%): 5%
  Total Cell Count: 377
[10]
  Population Apoptotic (%): 85%
  Population Fragmented Nuclei (%): 17%
  Population Healthy Nuclei (%): 73%
  Population Hoechst High Intensity Objects (%): 1%
  Population Membrane Permeable-Phenotype (%): 7%
  Population Mitochondria Different-Phenotype (%): 3%
  Population Mitotic Cells (%): 14%
  Population Normal (%): 98%
  Population Pyknosed Nuclei (%): 9%
  Population Tubulin-Different-Phenotype (%): 2%
  Total Cell Count: 233
[11]
  Population Apoptotic (%): 95%
  Population Fragmented Nuclei (%): 57%
  Population Healthy Nuclei (%): 11%
  Population Hoechst High Intensity Objects (%): 14%
  Population Membrane Permeable-Phenotype (%): 27%
  Population Mitochondria Different-Phenotype (%): 16%
  Population Mitotic Cells (%): 4%
  Population Normal (%): 85%
  Population Pyknosed Nuclei (%): 30%
  Population Tubulin-Different-Phenotype (%): 11%
  Total Cell Count: 177
[12]
  Population Apoptotic (%): 96%
  Population Fragmented Nuclei (%): 31%
  Population Healthy Nuclei (%): 27%
  Population Hoechst High Intensity Objects (%): 7%
  Population Membrane Permeable-Phenotype (%): 17%
  Population Mitochondria Different-Phenotype (%): 14%
  Population Mitotic Cells (%): 3%
  Population Normal (%): 92%
  Population Pyknosed Nuclei (%): 41%
  Population Tubulin-Different-Phenotype (%): 17%
  Total Cell Count: 163

— ChEMBL document CHEMBL5058577, “EUbOPEN Chemogenomics Library 2 (Multiplex)” (2022)
